The source made the active and inactive calls.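 Rule for the calls, unless noted: active = fluorescence slope after compound addition differing from the mean of all tested samples at 99.7% confidence, mostly higher but some lower; inactive = the rest.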
Experiments:
[1] = inhibitors of TNFa-induced NFkB p65 translocation, primary screen, imaging, HUVEC, MLSMR starter and 10KST1 sets (AID 438;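 active = inhibition above 20% together with a positive visual image hit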;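 note: compound added about 3h40 before a 20 min TNFalpha stimulation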;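 for inhibition: signal is the nuclear over cytoplasmic p65 intensity ratio per well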); details: HUVEC TNFa-induced p65 nuclear translocation; cell count: measured here: nuclei count (cytotoxicity indicator), at 2.08 µM; inhibition: at 2 µM, stronger effect = higher value, 0% TNFa-plus-vehicle, 100% no-TNFa wells
[2] = reduction of polyQ htt aggregates in cells – imaging, exon1htt(103Q)mCFP cells, high-content imaging, primary screen (AID 483;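 active = visual image review flags a hit and inhibition of aggregation exceeds 20%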;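 note: compound exposure lasted 3 days before fixation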;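 for nuclei count: percent of the per-plate median nuclei count of sample wells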); details: exon1htt(103Q)mCFP cell line, aggregate imaging, at 2 µM; inhibition of aggregation: stronger effect = higher value; nuclei count: measured here: cell count, toxicity
[3] = endothelial E-selectin expression blockers – imaging, HUVEC, immunofluorescence, MLSMR starter and 10KST1 sets, primary screen (AID 487;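 active = visually confirmed hit in the image check and inhibition above 20%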;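 for inhibition: signal is fraction of cell area covered by stained E-selectin grains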;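 for nuclei count: 100% = median nuclei count of all wells on the same plate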); details: HUVEC TNFalpha-induced E-selectin immunofluorescence imaging, at 2 µM; inhibition: stronger effect = higher value; nuclei count: measured here: cell number, toxicity
[4] = target: Voltage-gated potassium channel subunit beta-2 (Rattus norvegicus) (UniProt P62483); experiment: inhibitors of rat Kvbeta2 reductase activity – biochemical, NADPH fluorescence, primary screen (AID 622;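 active = fluorescence slope higher than the sample average by over 3 SD, cut at about -0.22 in these data, passing the limit was not always enough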;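 note: slope of raw intensity against log time taken from 70 to 1610 s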); details: recombinant KvBeta, 4-cyanobenzaldehyde reduction, at 10 µM, stronger effect = higher value
Chain of Voltage-gated potassium channel subunit beta-2 (Rattus norvegicus) (P62483 whole entry, looked up): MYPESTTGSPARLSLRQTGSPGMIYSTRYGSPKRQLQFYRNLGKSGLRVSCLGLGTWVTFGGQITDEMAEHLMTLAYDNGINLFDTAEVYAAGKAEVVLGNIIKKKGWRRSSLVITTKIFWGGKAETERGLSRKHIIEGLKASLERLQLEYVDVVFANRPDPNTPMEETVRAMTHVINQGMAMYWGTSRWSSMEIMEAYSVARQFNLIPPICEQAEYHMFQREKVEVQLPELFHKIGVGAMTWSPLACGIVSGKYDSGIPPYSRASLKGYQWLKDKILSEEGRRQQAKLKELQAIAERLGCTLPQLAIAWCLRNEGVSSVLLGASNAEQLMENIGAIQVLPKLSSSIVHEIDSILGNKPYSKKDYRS

[5] = target: Voltage-gated potassium channel subunit beta-2 (Rattus norvegicus) (UniProt P62483); experiment: enhancers of rat Kvbeta2 NADPH turnover – biochemical, NADPH fluorescence, primary screen (AID 623;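 active = NADPH fluorescence slope more negative than the mean of all samples by about 3 SD, 99.7% confidence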;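 note: fluorescence intensity change per second fitted from 20 to 320 s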); details: Recombinant KvBeta, NADPH fluorescence decrease slope, 10 min; at 10 µM; stronger effect = lower value
[6] = target: Muscarinic acetylcholine receptor M4 (Homo sapiens) (UniProt P08173); experiment: M4-linked GIRK flux change, two-sided – cell-based, HEK293 M4/GIRK, thallium flux, BTC-AM, M4 allosteric agonist project, primary screen (AID 625); details: at 10 µM, actives lie on both sides;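 note: thallium influx through GIRK channels coupled to M4 in HEK293 cells with BTC-AM dye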
Chain of Muscarinic acetylcholine receptor M4 (Homo sapiens) (P08173 whole entry, looked up): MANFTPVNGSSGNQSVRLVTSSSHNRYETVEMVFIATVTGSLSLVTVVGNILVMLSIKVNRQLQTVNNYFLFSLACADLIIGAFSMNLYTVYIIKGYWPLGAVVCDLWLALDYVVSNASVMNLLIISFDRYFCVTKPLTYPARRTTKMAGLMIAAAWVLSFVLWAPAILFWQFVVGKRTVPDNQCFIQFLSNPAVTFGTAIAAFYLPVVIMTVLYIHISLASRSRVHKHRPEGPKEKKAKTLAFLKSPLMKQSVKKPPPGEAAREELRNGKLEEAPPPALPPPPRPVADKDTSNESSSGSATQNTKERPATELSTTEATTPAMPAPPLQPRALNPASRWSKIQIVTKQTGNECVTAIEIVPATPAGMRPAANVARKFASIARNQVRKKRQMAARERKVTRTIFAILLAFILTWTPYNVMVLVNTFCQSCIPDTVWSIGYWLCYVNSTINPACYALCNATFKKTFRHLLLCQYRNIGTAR
Procedure, shortened: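 Material: M4/GIRK1/GIRK2 stable HEK293 cell line. Medium: pH 7.3 thallium assay buffer. Dosing: single compound concentration, 10 µM final. Schedule: 1 h dye loading, 2 min kinetic read. Measured by: kinetic fluorescence with BTC-AM dye. Read-out: post-addition slope, 15–24 s, of baseline-normalized fluorescence. Benchmarks: carbachol and DMSO controls.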

[7] = blockers of RIG-like receptor reporter activation – cell-based, Sendai virus stimulus, luciferase, 10K MLSCN set, TLR/RLR signaling modifier project, primary screen (AID 602276;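 active = inhibition at or above 50% at 10 µM; inactive = inhibition below 50%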;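 note: firefly luciferase from ISG56 promoter only with Renilla not read in this screen; 0% = Sendai virus plus DMSO and 100% = medium plus DMSO without virus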); details: HEK293 RL24 IRF3 luciferase reporter, at 10 µM, stronger effect = higher value
[8] = TLR3 IRF3 reporter activation blockers – cell-based, poly I:C stimulus, luciferase, 10K MLSCN set, primary screen (AID 602277;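 active = inhibition of the reporter signal at or above 50%; inactive = inhibition below 50%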); details: HEK293-TLR3 RL24 IRF3 luciferase reporter, at 10 µM, stronger effect = higher value

Compound | cell count [1] | inhibition [1] | inhibition of aggregation [2] | nuclei count [2] | inhibition [3] | nuclei count [3] | fluorescence slope [4] | NADPH fluorescence slope [5] | fluorescence slope [6] | inhibition [7] | inhibition [8]
COc1cccc(OCc2nc3c4cnn(-c5ccccc5)c4ncn3n2)c1 | 418 | -6.7% (inactive) | -8.8% (inactive) | 104% | -118% (inactive) | 110% | -0.576 (inactive) | 1.4e-05 (inactive) | 0.00593 (inactive) | 8.13% (inactive) | -16.4% (inactive)
O=C(NCc1ccco1)C1CCN(C(=O)c2cc3sccc3n2Cc2ccc(F)cc2)CC1 | 571 | -16.7% (inactive) | -0.6% (inactive) | 122% | -27.8% (inactive) | 101% | -0.381 (inactive) | -4.5e-05 (inactive) | 0.00956 (inactive) | 17.8% (inactive) | 27.2% (inactive)
O=C(O)CCC(=O)Nc1nc(-c2ccccc2)cs1 | 546 | -24.7% (inactive) | -8.2% (inactive) | 110% | 4.3% (inactive) | 147% | -0.449 (inactive) | 0.00011 (inactive) | 0.00599 (inactive) | 16.3% (inactive) | 23.8% (inactive)
CCOc1ccc2cc(C#N)c(SCC(=O)N3CCOCC3)nc2c1 | 386 | 1% (inactive) | 11.7% (inactive) | 97.9% | -46.6% (inactive) | 90.7% | -0.487 (inactive) | -2.5e-05 (inactive) | 0.00448 (inactive) | -22.4% (inactive) | -67% (inactive)
Cc1ccc(-c2nnn(CC(=O)NC3CC4CCC3C4)n2)cc1 (stereo not given) | 239 | -5% (inactive) | 15.8% (inactive) | 77.6% | 3.6% (inactive) | 102% | -0.563 (inactive) | -4.4e-05 (inactive) | 0.00799 (inactive) | 7.26% (inactive) | -0.548% (inactive)
Cc1ccc(-c2ccc(=O)n(CCC(=O)NCc3ccccn3)n2)cc1 | 366 | -15.6% (inactive) | -2.2% (inactive) | 99.9% | -2.7% (inactive) | 108% | -0.534 (inactive) | -3e-05 (inactive) | 0.00635 (inactive) | 14.5% (inactive) | 21.8% (inactive)
Cc1nc2ccc(S(=O)(=O)NCC(=O)O)cc2s1 | 423 | 5.2% (inactive) | -3% (inactive) | 110% | -56.1% (inactive) | 118% | -0.45 (inactive) | 4.8e-05 (inactive) | 0.00579 (inactive) | -1.77% (inactive) | 13% (inactive)
O=C(Cn1ccc2ccccc2c1=O)NCCC(=O)N1CCN(C2CCCCC2)CC1 | 510 | -3.8% (inactive) | 10.9% (inactive) | 83.8% | 15.7% (inactive) | 110% | -0.395 (inactive) | 2.2e-05 (inactive) | 0.00596 (inactive) | 9.9% (inactive) | 18.5% (inactive)
CS(=O)(=O)c1ncc(Cl)c(C(=O)Nc2ccc(N3CCOCC3)cc2)n1 | 351 | -2.1% (inactive) | -35.6% (inactive) | 112% | 24.9% (inactive) | 111% | -0.46 (inactive) | 2.2e-05 (inactive) | 0.00607 (inactive) | 21.4% (inactive) | 62.8% (active)
Cn1c(=O)c(NC(=O)c2ccccc2)c2n(c1=S)CCCCC2 | 359 | -5.7% (inactive) | 13.7% (inactive) | 95.3% | -17% (inactive) | 107% | -0.57 (inactive) | -1.1e-05 (inactive) | 0.00647 (inactive) | 16.3% (inactive) | 20% (inactive)

Reference: PubChem BioAssay
